miR-122 sensor – miR-122 Renilla sensor signal increase in Huh7, primary screen, miR-122 inhibitor project, cell-based, single point, plate reader. Huh7 miR-122 Renilla luciferase sensor, 48 h; neutral wells = 0, positive control = 100. AID 602342, 2012. activation (reporter increase), % at 12.5 µM. 340,000 tested, 0.3% active;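 active = mean replicate activation score at least 90 and every replicate individually at or above 90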;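 note: higher luciferase means less miR-122 activity so hits act as miR-122 inhibitors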
F508del corr – F508del CFTR correction, initial screen, CFBE line, single point | CFBE cells, YFP halide quenching; stimulated with forskolin plus potentiator P3; % fluorescence drop versus neutral controls | activity (quench increase), % at 7.58 µM | 350,000 tested, 0.36% active;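 active = mean added fluorescence quench of at least 8% versus neutral control, with both replicates also reaching 8%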;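 note: cells transiently co-express mutant CFTR-F508del with the halide-sensitive YFP; corrector assay measuring rescue of mutant channel to the surface after 24 h compound exposure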
DENV2 CPE – inhibitors of DENV2 cytopathic effect, primary screen, cell-based, plate reader, single concentration. DENV2-infected cells, cytopathic effect rescue. CPE inhibition, % at 9.99 µM. 350,000 tested, 1.7% active. AID 651640, 2012; in the data active = CPE inhibition above about 20%, passing the limit was not always enough; tested in BHK-21 cells;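 note: 0% = median of neutral control wells and 100% = median of positive control wells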
INS-1E GSIS act – GLuc luminescence reporter in INS-1E cells, primary screen for activators of glucose-dependent secretion of insulin. INS-1E GLuc reporter insulin secretion, 2-3 h. activation, % at 16.6 µM. 370,000 tested, 0.61% active. AID 743287, 2014;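 active = lowest replicate activation of at least 40%, so every replicate reaches that level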;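 note: 0% = median of neutral control wells and 100% = median of IBMX positive control wells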
ERAP1 HTS inh – human ERAP1 aminopeptidase inhibitors, primary screen, biochemical, single point, plate reader | Endoplasmic reticulum aminopeptidase 1 (Homo sapiens), Q9NZ08 | recombinant ERAP1, Leu-AMC fluorescence, 60 min | inhibition, % at 10.7 µM | 340,000 tested, 0.15% active | AID 652197, 2013;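 active = mean replicate inhibition of at least 30%, or all replicates individually reaching that 30% level; inactive = mean below 30% and not every replicate reaching it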;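 note: 0% = neutral control wells and 100% = L-leucinethiol positive control wells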
Target sequence (Q9NZ08 whole entry, looked up): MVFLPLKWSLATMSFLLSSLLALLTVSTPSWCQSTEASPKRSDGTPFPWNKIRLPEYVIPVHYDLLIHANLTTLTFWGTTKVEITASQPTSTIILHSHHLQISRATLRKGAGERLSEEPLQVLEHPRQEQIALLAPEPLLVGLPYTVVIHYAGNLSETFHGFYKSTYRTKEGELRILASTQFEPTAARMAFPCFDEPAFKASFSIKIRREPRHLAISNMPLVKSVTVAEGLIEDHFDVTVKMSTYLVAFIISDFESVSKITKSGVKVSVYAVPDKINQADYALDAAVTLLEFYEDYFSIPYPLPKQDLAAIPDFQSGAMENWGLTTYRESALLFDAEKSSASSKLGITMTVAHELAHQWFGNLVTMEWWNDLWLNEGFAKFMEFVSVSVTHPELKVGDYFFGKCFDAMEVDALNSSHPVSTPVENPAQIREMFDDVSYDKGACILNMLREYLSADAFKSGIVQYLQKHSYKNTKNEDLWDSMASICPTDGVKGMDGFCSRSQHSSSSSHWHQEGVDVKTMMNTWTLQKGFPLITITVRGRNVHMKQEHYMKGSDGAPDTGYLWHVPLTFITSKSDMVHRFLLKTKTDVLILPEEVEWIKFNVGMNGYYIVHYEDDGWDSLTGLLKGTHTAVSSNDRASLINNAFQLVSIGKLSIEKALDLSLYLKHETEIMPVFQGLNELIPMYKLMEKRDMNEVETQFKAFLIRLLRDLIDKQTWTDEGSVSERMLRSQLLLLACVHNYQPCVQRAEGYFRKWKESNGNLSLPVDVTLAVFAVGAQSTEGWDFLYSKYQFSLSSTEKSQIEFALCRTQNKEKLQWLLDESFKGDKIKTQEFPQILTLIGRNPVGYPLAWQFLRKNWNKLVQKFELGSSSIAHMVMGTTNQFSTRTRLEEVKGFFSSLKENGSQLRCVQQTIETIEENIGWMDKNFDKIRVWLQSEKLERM
E-selectin induc – E-selectin induction in HUVECs, primary screen, imaging, HUVEC, immunofluorescence imaging, single point | 260,000 tested, 0.37% active | activation, % at 7.58 µM | P16581 | normalized: neutral wells 0, TNF-alpha wells 100 | AID 686992, 2013;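 active = mean E-selectin-positive cell signal at least 10% of the positive control, reached in at least 60% of replicates, without over 20% cell loss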
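System: HUVEC, human umbilical vein endothelial cells; quantity: 3,000 cells/well; buffer or medium: EGM-2 medium, gelatin-coated wells; dosing: single-point compound dose; detection: immunofluorescence imaging; evaluation: % PE-positive cells; benchmarks: TNF-alpha, DMSO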
Starred values were filed as active, the others as inactive; u = inconclusive; x = not tested or not shown; ! = not active in a repeat; [ ] = another dose, or the depositor's remark. The list is not random: actives were taken first. Their share in the collection is about 2.6%.

SMILES	miR-122 sensor	F508del corr	DENV2 CPE	INS-1E GSIS act	ERAP1 HTS inh	E-selectin induc
C[C@H]1CN([C@@H](C)CO)C(=O)c2cccc(NC(=O)C3CCCCC3)c2O[C@H]1CN(C)Cc1ccc2c(c1)OCO2	17[16.7 µM]	0	23*	12	0	1
C[N+]1(CC(=O)OCCCc2ccccc2)CCCC1	x	x	2	7	77*	0
O=C(COC(=O)c1cc([N+](=O)[O-])ccc1N1CCOCC1)c1ccccc1Cl	6	4	-3	-15	3	0
Cn1c(CNS(=O)(=O)c2cccc(Cl)c2)cc(=O)n(C)c1=O	x	-1	-3	18	2	0
COc1nc(-c2ccc(Cl)cc2)ccc1-c1noc(-c2ccco2)n1	-6	x	x	66*	x	x
C=C[C@H](COC(C)=O)N(Cc1ccc(OC(C)=O)c(OC)c1)S(=O)(=O)c1ccc(Br)cc1	x	0	14	x	0	x
COc1ccc(OC)c(/C=C/C(=O)Nc2ccc3c(c2)CCC3)c1	-8	1	23*	3	-3	x
O=C(NCCS(=O)(=O)NCc1ccc(F)cc1)c1ccc2c(c1)OCO2	x	-4	75*	12	-2	x
CNC(=O)C[C@@H]1CC[C@H]2[C@H](COc3ccc(NC(=O)Nc4ccccc4OC)cc3C(=O)N2C)O1	-8[16.7 µM]	-1	5	-7	2	0
COc1ccccc1C#Cc1ccc2c(c1)[C@H]1[C@H](CCN1C(=O)c1ccccc1)[C@H](CO)N2	-1[16.7 µM]	1	4	-33	-3	-1
C/C=C/c1ccc(C2[C@H]3CNC[C@@H]2N3Cc2cc(OC)cc(OC)c2)cc1 (stereo partly drawn)	x	-2	-1	28	2	0
O=C(NC[C@H]1CC[C@@H]2[C@@H](CN2Cc2cccc(Cl)c2)O1)C1CC1	x	1	2	x	-5	x
C[C@H]1CN([C@@H](C)CO)C(=O)c2cccc(NC(=O)Nc3cccc4ccccc34)c2O[C@H]1CN(C)C(=O)Nc1cccc2ccccc12	-3[16.7 µM]	-1	0	6	0	0
COCC(=O)N(C)C[C@@H]1Oc2ncc(C#Cc3ccc(OC)cc3)cc2C(=O)N([C@@H](C)CO)C[C@H]1C	-7[16.7 µM]	3	68*	13	-2	0
COc1ccc(-c2cc(C(=O)N3CCCCCC3)no2)cc1OC	13	-2	13	51*	-1	x
CCN(C(=O)Cn1ccc(C(F)(F)F)n1)c1c(N)n(Cc2ccccc2)c(=O)[nH]c1=O	x	2	13	8	-3	110*
COc1cccc(CNC(=O)c2cc3c(c(-c4cccc(-c5ccc(C#N)cc5)c4)n2)[C@H](CCO)N([S@@](=O)C(C)(C)C)C3)c1	x	-1	3	-17	-3	60*
Cc1cc(S(=O)(=O)c2ccc([N+](=O)[O-])cn2)ccc1Br	x	2	-1	15	x	3
Cc1cc(S(=O)(=O)NCCCn2ccnc2)c(C)cc1Cl	x	3	-3	3	-2	0
CCSS(=O)(=O)c1cccc2cccnc12	-8	0	0	-3	96*	0
COc1c(-c2ccc(O)c(O)c2)oc2cc(O)cc(O)c2c1=O	-15	0	-11	70*	x	x
COc1ccc(NC(=O)Nc2ccc3c(c2)CC(=O)N([C@@H](C)CO)C[C@@H](C)[C@H](CN(C)S(C)(=O)=O)O3)cc1	x	-2	30*	-1	-2	x
O=C(CCl)N=c1sccn1Cc1ccccc1Cl	x	-17	3	61*	0	x
O=C(c1csc2ccccc12)N1CCN(c2ccc(Cl)c(Cl)c2)CC1	0	x	x	x	x	x
COc1ccc(S(=O)(=O)N(C)C[C@@H]2Oc3ccc(NS(=O)(=O)c4ccc(F)cc4)cc3CC(=O)N([C@@H](C)CO)C[C@@H]2C)cc1	7[16.7 µM]	-1	1	-3	4	1
SMILES	miR-122 sensor	F508del corr	DENV2 CPE	INS-1E GSIS act	ERAP1 HTS inh	E-selectin induc
Cc1cccc(CN2C(=O)CSc3ccc(C(=O)NC4CC4)cc32)c1	-5	0	-1	191*	0	x
C[C@H]1CN([C@@H](C)CO)C(=O)c2cc(NC(=O)Cc3cn(C)c4ccccc34)ccc2O[C@H]1CN(C)C(=O)NC1CCCCC1	-8[16.7 µM]	1	u	-30	-4	x
Cc1cccnc1NC(=O)c1ccc(Cl)c(S(=O)(=O)N2CCCCC2)c1	4	-3	3	2	0	0
C[C@H](CO)N1C[C@H](C)[C@@H](CN(C)S(=O)(=O)c2cccs2)Oc2ccc(NC(=O)CCN3CCOCC3)cc2CC1=O	-3[16.7 µM]	-2	1	0	-3	-13
Cc1ncc[nH]1	0	1	57*	7	9	x
C[C@@H]1CCCCO[C@@H](CN(C)Cc2ccc(C(=O)O)cc2)[C@@H](C)CN([C@H](C)CO)C(=O)c2cc(NC(=O)C3CCCCC3)ccc2O1	4[16.7 µM]	2	u	0	-3	0
COCC(=O)Nc1ccc2c(c1)C(=O)N(C)C[C@@H](OC)[C@H](C)CN(Cc1cncnc1)[C@@H](C)CO2	-1[16.7 µM]	-1	21*	-3	1	6
Cc1cc(NC(=O)COC(=O)c2oc3c(Cl)cccc3c2C)no1	-7	x	x	65*	x	x
C=CCNC(=O)COc1coc(CN2CCN(C(=O)c3ccco3)CC2)cc1=O	x	2	-7	49*	4	0
Cc1noc(C)c1S(=O)(=O)Nc1ccc2c(c1)CC(=O)N([C@@H](C)CO)C[C@H](C)[C@@H](CN(C)Cc1ccc(C(=O)Nc3ccccc3N)cc1)O2	x	2	-3	32	-3	x
O=C(NC(=S)Nc1ccc(-c2ccccc2)cc1)c1ccccc1	-7	10*	-4	23	0	4
O=C(c1ccccc1)N1CC[C@@H]2[C@H]1c1cc(-c3ccc(F)cc3)ccc1N[C@@H]2CO	12[16.7 µM]	-2	29*	-2	x	1
C[C@H](CO)N1C[C@H](C)[C@H](CN(C)C(=O)Nc2ccc(F)cc2)Oc2ncc(-c3ccc(F)cc3)cc2C1=O	-2[16.7 µM]	-1	x	-25	x	0
O=C(CN1C(=O)NC2(CCCCCCC2)C1=O)Nc1ccc(Br)cc1	x	9.1*	-23	2	-4	2

High-throughput results: PubChem BioAssay, Broad Institute
